Source: ChEMBL document CHEMBL1151246, “New crinine-type alkaloids with inhibitory effect on induction of inducible nitric oxide synthase from Crinum yemense” (J Nat Prod, 2004)

What was measured:
Macrophage [1] = test: Inhibition of LPS-induced NO production in ddY mouse macrophages at 1 uM after 20 hrs by Griess reagent assay relative to control; format: functional
Procedure, shortened: (§1)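 Thioglycolate-elicited peritoneal macrophages from male ddY mice were precultured 1 h; nonadherent cells were washed off. Adherent cells (5 × 10⁵/well, RPMI 1640 with 5% FCS) were exposed 20 h to 10 μg/mL LPS with compound (1–100 μM, 0.5% DMSO final). Nitrite in the medium was measured with Griess reagent. Inhibition = (A−B)/(A−C) × 100 against LPS-only and unstimulated wells; IC50 was read graphically, N = 4, means ± SEM.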

Macrophage [2] = test: Inhibition of LPS-induced NO production in ddY mouse macrophages at 3 uM after 20 hrs by Griess reagent assay relative to control; format: functional; procedure, shortened: as §1
Macrophage [3] = test: Inhibition of LPS-induced NO production in ddY mouse macrophages at 10 uM after 20 hrs by Griess reagent assay relative to control; format: functional; procedure, shortened: as §1
Macrophage [4] = test: Inhibition of LPS-induced NO production in ddY mouse macrophages at 30 uM after 20 hrs by Griess reagent assay relative to control; format: functional; procedure, shortened: as §1
Macrophage [5] = test: Inhibition of LPS-induced NO production in ddY mouse macrophages at 100 uM after 20 hrs by Griess reagent assay relative to control; format: functional; procedure, shortened: as §1
Macrophage [6] = test: Inhibition of LPS-induced NO production in ddY mouse macrophages after 20 hrs by Griess reagent assay; format: functional, cell-based; procedure, shortened: as §1

Structure (SMILES)	inhibition at 1 µM (Macrophage [1]) [%]	inhibition at 3 µM (Macrophage [2]) [%]	inhibition at 10 µM (Macrophage [3]) [%]	inhibition at 30 µM (Macrophage [4]) [%]	inhibition at 100 µM (Macrophage [5]) [%]	IC50 (Macrophage [6]) [µM]
O[C@H]1C=C[C@]23c4cc5c(cc4CN(C[C@@H]2O)[C@H]3C1)OCO5	3.1	7.4	28.6	55.6	82	24
CO[C@H]1C=C[C@@]23c4cc5c(cc4CN(C[C@@H]2O)[C@H]3C1)OCO5	8.1	7.8	30.2	65.2	86.1	1.8
CO[C@H]1C=C[C@]23c4cc5c(cc4C(O)N(C[C@H]2O)[C@H]3C1)OCO5 (mixture of isomers)	-11.2	-23.1	6.3	30.3	69.5	5.4
OC1c2cc3c(cc2[C@]24C=C[C@@H](O)C[C@@H]2N1C[C@H]4O)OCO3 (mixture of isomers) [YEMENINE C]	9.7	1.6	0.5	18.3	31.3	–
O=C(/C=C/c1ccc(O)c(O)c1)OCCc1ccccc1 [CAFFEIC ACID PHENETHYL ESTER]	3.8	1.4	68.2	93.7	99.6	15
N=C(N)NCCSSCCNC(=N)N [GUANIDINOETHYLDISULFIDE]	6.2	24.4	57.9	89.7	97.9	7.4
CO[C@H]1[C@@H](OC)C[C@H](C)[C@@H](OC)C2=CC(=O)C=C(NC(=O)/C(C)=C/C=C/[C@H](OC)[C@@H](OC(N)=O)/C(C)=C/[C@@H]1C)C2=O [HERBIMYCIN]	48	77	–	–	–	0.094
O[C@H]1[C@H]2c3cc4c(cc3CN3CCC(=C[C@@H]1O)[C@H]23)OCO4 [LYCORINE]	0	2.8	20.6	54.4	91.4	2.5
CNC(=N)NCCC[C@H](N)C(=O)O [TILARGININE]	5.9	10.3	15	34.1	63.1	57
c1ccc2c(c1)ncc1cc3c(cc12)OCO3 [TRISPHAERIDINE]	-7.1	-6.9	-3.4	-7	0.3	–
O[C@@H]1C=C[C@]23CCN(Cc4cc5c(cc42)OCO5)[C@H]3C1 [VITTATINE]	-0.2	-12.5	7.1	13.1	42.4	–
CC(=O)O[C@H]1C=C[C@]23c4cc5c(cc4CN(C[C@@H]2O)[C@H]3C1)OCO5 [YEMENINE A]	10.4	38.1	69	93	98.5	4.9
